Assay outcomes: PubChem BioAssay, several laboratories
TWEAK Fn14 block = inhibitors of TWEAK-Fn14 interaction signaling; TWEAK-stimulated Fn14 reporter cells, luciferase luminescence, 8 h; inhibition, % at 10 µM; 2% of 360,000 active; AID 1159606; in the data active = inhibition above about 50%
LGR2 inh = inhibitors of bursicon-induced Drosophila LGR2 receptor cAMP signaling | HEK293 LGR2, CRE-luciferase, bursicon-stimulated, 4 h | 0.35% of 380,000 active | inhibition, % at 9.99 µM;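 active = drop in luminescence signal, shown as inhibition above about 50% in the replicate tests, limit read from the data, passing the limit was not always enough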;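 also: agonist challenge used bursicon conditioned medium at about half maximal strength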
FN deposition inh = fibronectin deposition inhibition; AH1F fibroblasts, Alexa488-fibronectin deposition fluorescence, overnight; inhibition, % at 12.6 µM; 0.086% of 350,000 active; AID 743247;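 active = mean inhibition across replicates of 30% or more, regardless of how many single replicates reach that level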;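 also: positive control wells lacked labelled fibronectin entirely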
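Test system: AH1F fibroblast monolayer depositing Alexa488-labelled fibronectin into matrix. Input: 10000 cells per well. Technique: fluorescence, ex 485 nm, em 525 nm. Buffer or medium: DMEM plus 2% serum, read in PBS. Timing: 1 h cell adhesion before compound, then overnight fibronectin incubation. Compound: single dose, pinned. Read-out basis: inhibition from reduced deposited-fibronectin fluorescence.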
XiGFP reactiv = activators of X-chromosome reactivation in mouse fibroblasts; XiGFP mouse fibroblasts, % GFP-positive cells imaging, 3 d; cells co-treated with 5-aza-dC sensitizer; scaled so ellipticine positive control = 100%; activation, % at 7.58 µM; 0.055% of 360,000 active; AID 743238;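 active = mean normalized replicate activation at least 10% and every replicate at or above 10%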;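 also: 0% = median of on-plate neutral control wells and 100% = ellipticine 6 µM median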
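System: 68-5-11 XiGFP fibroblast line; Timing: 3 days compound exposure; Compound dosing: one concentration, pinned; Benchmarks: positive control ellipticine, 6 µM final; Buffer or medium: DMEM containing 5-aza-dC.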
EWS-Fli inh = blocks EWS/Fli oncoprotein-driven transcription; A673 NR0B1-luciferase reporter, viability-normalised; inhibition, % at 12.6 µM; 0.67% of 350,000 active; AID 651661;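 active = mean inhibition of at least 50% after viability correction, with every replicate also passing that limit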;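 also: firefly luciferase signal divided by Alamar Blue viability fluorescence both relative to DMSO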
TROY NFkB inh = blocks TROY-dependent signaling in reporter cells; 0.98% of 360,000 active; Q293 LMP1-TROYcd NF-kB luciferase reporter, 4 h; inhibition, % at 10 µM; AID 1347056;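 active = compounds whose plate-normalised and pattern-corrected inhibition of the luciferase reporter signal at the single screening dose is 50% or more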
* hit, by the source's call; ? = inconclusive; . = not tested or not shown. Only some compounds are listed: those with a hit (about 2.3% of all), similar ones and a draw of the others.

SMILES | TWEAK Fn14 block | LGR2 inh | FN deposition inh | XiGFP reactiv | EWS-Fli inh | TROY NFkB inh
O=C(/C=C/c1ccccc1)c1ccc2c(c1)OCO2 | -11 | -70 | -2 | 0 | -41 | -21
COc1ccccc1NC(=O)CNC(c1ccccc1)c1ccccc1 | -17 | -1 | 4 | 0 | 3 | -6
Nc1cc(=O)[nH]c(SCC(=O)N2N=C(c3ccc(Cl)cc3)CC2c2ccco2)n1 (stereo unspecified) | 1 | -11 | 1 | 0 | -4 | -27
COc1cc(NC(=S)Nc2ccc3c(c2)OCCO3)cc(OC)c1OC | 36 | -90 | -1 | 0 | -30 | 57*
CN1C(=O)c2cc(NC(=O)c3cccs3)ccc2OC[C@H]2O[C@H](CC(=O)NCC(F)(F)F)CC[C@H]21 | . | 4 | -16 | 0 | -1 | .
Cc1cc(=O)[nH]c2ccccc12 | 9 | . | . | . | . | 3
COc1cc2sc3ccc(C#Cc4ccc(N)cc4)cc3c(=O)c2cc1OC | -115 | -28 | 0 | 0 | 21 | -26
C#CCNC(=O)C1=C[C@@H](c2cn(C(C)=O)c3ccccc23)[C@H](CCCO)[C@@H](OCC)O1 | . | . | . | . | 3 | .
Oc1c(C(Nc2cccc(C(F)(F)F)c2)c2ccncc2)ccc2cccnc12 (stereo unspecified) | 52* | 20 | -5 | 1 | 15 | -28
O=C(C[C@@H]1CC[C@@H](NC(=O)c2cccnc2)[C@H](CO)O1)NCc1ccncn1 | . | 5 | . | 0 | 6 | .
COc1ccc(CNc2ccc3c(c2)nc(C)n3C)cc1 | 39 | -18 | . | . | . | 60*
CCNC(=O)COc1ccc(/C=C2\COc3ccccc3C2=O)cc1OC | 46 | -13 | 1 | 0 | . | 32
CCC(=O)Nc1ccc2c(c1)OC[C@H](C)N(C(=O)C1CC1)C[C@@H](C)[C@@H](OC)CN(C)C2=O | . | 8 | -8 | 0 | 6 | .
COCC#Cc1cnc2c(c1)C(=O)N([C@H](C)CO)C[C@H](C)[C@H](CN(C)C(=O)c1cnccn1)O2 | . | -13 | . | 0 | -8 | .
Cc1cc(Sc2nnc(N)s2)c2ccccc2n1 | 90* | 58* | 2 | 0 | 10 | 37
CCOC(=O)N1CCN(C(=O)CSCC(=O)Nc2nc(-c3ccc(-c4ccccc4)cc3)cs2)CC1 | 93* | 51* | 2 | 0 | 4 | 57*
CCCOc1ccc(-c2nnc(-c3cccs3)o2)cc1 | 46 | . | . | . | . | 16
N/C(=N\OC(=O)COc1ccc(Br)cc1Cl)c1ccncc1 | -9 | -22 | -3 | 0 | -57 | -48
C[C@@H]1CN([C@@H](C)CO)C(=O)c2cc(NC(=O)Cn3cnnn3)ccc2O[C@H]1CN(C)Cc1ccc(C(=O)O)cc1 | . | -17 | . | -1 | -2 | .
Cc1csc2sc(-c3ccnc(SCC(=O)NCc4ccccc4)n3)c(C)c12 | 2 | -14 | 0 | 0 | 55* | 4
O=C(Nc1ccc(F)cc1)c1nc(S(=O)(=O)Cc2ccccc2)ncc1Cl | 79* | -4 | -1 | 0 | 56* | 69*
CCC(=O)N1C[C@H](C)[C@H](OC)CN(C)C(=O)c2cc(NC(=O)c3cnccn3)ccc2OC[C@H]1C | . | -4 | -7 | 0 | 5 | .
Cc1ccc(NN2C(=O)C=CC2=O)cc1 | 53* | 7 | -7 | 0 | . | 36
CS(=O)(=O)N1CCN(c2ccc(NC(=O)c3ccc([N+](=O)[O-])o3)cc2)CC1 | 1 | 10 | 36* | -1 | 43 | -19
O=C(O)c1ccc(-c2noc(-c3ccccc3F)n2)cc1 | 52* | 11 | 3 | 0 | -9 | -7
SMILES | TWEAK Fn14 block | LGR2 inh | FN deposition inh | XiGFP reactiv | EWS-Fli inh | TROY NFkB inh
COc1ccc(NC(=O)N(C)C[C@@H]2Oc3ccc(NS(=O)(=O)c4cccs4)cc3CC(=O)N([C@@H](C)CO)C[C@H]2C)cc1 | . | -10 | -5 | 0 | 8 | .
O=c1c2ccccc2nc(-c2ccco2)n1CCc1ccc(O)cc1 | 64* | 8 | 3 | 0 | 13 | 33
Clc1ccccc1-c1nc(-c2ccccc2)n[nH]1 | 1 | . | 1 | . | . | -68
COCCn1c(C)cc(C(=O)CSc2nc3ccccc3o2)c1C | -7 | . | 1 | . | . | 5
Cc1noc(C)c1S(=O)(=O)Nc1ccc2c(c1)C(=O)N([C@H](C)CO)C[C@H](C)[C@H](CN(C)C(=O)NC(C)C)OCCCC[C@H](C)O2 | . | -4 | -1 | 1 | -15 | .
COCCCNS(=O)(=O)c1ccc2[nH]c3c(c2c1)CCCCC3 | 84* | -18 | 2 | 0 | 9 | 8
NNC(=O)COc1ccc(-c2nccc(-c3ccc(F)cc3)n2)cc1 | 55* | -25 | 2 | 0 | 43 | 14
CO[C@H]1CN(C)C(=O)c2cc(NC(=O)c3cnccn3)ccc2OC[C@@H](C)N(C(C)=O)C[C@@H]1C | . | 0 | -1 | 0 | 1 | .
COc1cc2[nH]c(C(=O)Nc3ccc4c(c3)OCCO4)cc2c(OC)c1OC | 71* | 1 | 3 | 0 | -8 | 56*
Cc1ccc(C(=O)CSc2nnc3ccccn23)c(C)c1 | 64* | 30 | . | 0 | 0 | 21
C[C@@H]1CCCCO[C@H](CN(C)S(C)(=O)=O)[C@H](C)CN([C@@H](C)CO)C(=O)c2cc(NC(=O)Nc3ccc4c(c3)OCO4)ccc2O1 | . | -11 | . | 0 | -2 | .
COCCCNC(=O)c1cc(-c2cccnc2)nc2ccccc12 | 30 | 5 | 2 | 0 | 3 | 57*
CCOC(=O)c1c(C)[nH]c(C(=O)N/N=C/c2cc([N+](=O)[O-])ccc2O)c1C | 77* | 3 | 4 | 0 | 5 | 77*
CC(C)NC(=O)N(C)C[C@H]1OCCCC[C@@H](C)Oc2ccc(NS(=O)(=O)c3ccc(F)cc3)cc2C(=O)N([C@@H](C)CO)C[C@H]1C | . | -3 | -4 | 0 | 1 | .
C#CCNC(=O)C1=C[C@H](c2ccc(C#C)cc2)C[C@H](OCCCCO)O1 | . | . | . | . | -6 | .
O=C(CSc1nc2ccccc2o1)Nc1nc(-c2ccccc2)cs1 | 84* | -40 | -7 | 0 | . | 80*
O=C1c2ccc(Cl)cc2S(=O)(=O)c2cccc(C(=O)N3CCC(Cc4ccccc4)CC3)c21 | -56 | ? | 8 | 0 | 10 | 65*
Cc1ccc(S(=O)(=O)N[C@H](C(=O)OCC(=O)NC(=O)Nc2ccc3c(c2)OCCO3)C(C)C)cc1 | 19 | -2 | -10 | 0 | . | 10
CCOc1ccc(C(=O)NC(=S)Nc2cccc(S(=O)(=O)NC3=NCCC3)c2)cc1 | 5 | -22 | 11 | 1 | 59* | -26
CC(=O)Nc1ccc(-c2ccnc3c2CC(C(=O)NCc2ccccc2)O3)cc1 (stereo unspecified) | 48 | -28 | -11 | 1 | 51* | 7
O=c1cc(C(F)(F)F)[nH]c2c(C(F)(F)F)cccc12 | 61* | . | . | . | . | 58*
